{
  "source": "ChEMBL document CHEMBL4376862",
  "about": "“Synthesis and evaluation of novel chlorophyll a derivatives as potent photosensitizers for photodynamic therapy” (Eur J Med Chem, 2020)",
  "key": {"[1]": {"test_system": "A549", "test": "Phototoxicity in human A549 cells assessed as reduction in cell viability in presence of irradiation with laser light at 1 J/cm2 by fluorescence microscopic method relative to control", "format": "functional", "how_it_was_run": "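A549 cells were grown in F-12K with 10% FBS at 37 °C in 5% CO2. Cells were treated with photosensitizer and exposed to 650 nm laser at 0 or 1 J/cm2, with a laser-alone group. Viable cells were then stained with calcein (green) and nuclei with DAPI (blue), and imaged by fluorescence microscopy.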"}, "[2]": {"test_system": "A549", "test": "Phototoxicity against human A549 cells assessed as reduction in cell proliferation irradiated with 1 J/cm2 of 650 nanometer laser light preincubated for 24 hrs measured after 48 hrs by MTT assay", "format": "functional, cell-based", "settings": "A549, light or radiation study", "how_it_was_run": "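A549 cells seeded 5×10^4 cells/100 µL per well, given […] for 24 h, then 650 nm semiconductor laser at 1 J/cm2 (25 mW/cm2, 40 s); MTT 4 h, absorbance 570 nm; viability vs control; triplicate, mean ± SD.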"}, "[3]": {"test_system": "A549", "test": "Photodynamic antitumor activity against human A549 cells xenografted in BALB/c nude mouse assessed as necrosis leukocyte infiltration at 0.3 mg/kg, iv incubated for 24 hrs followed by laser light irradiation at 120 J/cm2 measured 24 hrs post light irradiation by H and E staining based histopathological analysis", "format": "functional, organism-based", "how_it_was_run": "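Tumors from PDT-treated A549 xenograft mice (0.3 mg/kg i.v., 650 nm laser 120 J/cm2 at 24 h) excised, fixed in 4% formaldehyde in PBS, paraffin-embedded, sectioned, H&E stained.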"}, "[4]": {"test": "Drug uptake in BALB/c nude mouse xenografted with A549 cells assessed as drug level in kidney at 0.3 mg/kg, iv measured at 12 hrs by fluorescence assay", "format": "ADME, organism-based", "settings": "in vivo", "how_it_was_run": "(§1)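 A549 tumor-bearing mice dosed via tail vein (1 mg/kg in methods; 0.3 mg/kg in text) at tumors ~150–170 mm3, n = 3; whole-body imaging 0–24 h; at 6 and 12 h mice killed, heart, liver, spleen, lung, kidney, brain, tumor imaged ex vivo, excitation 420 nm, emission 650 nm.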"}, "[5]": {"test": "Induction of apoptosis in human A549 cells assessed as viable cells incubated for 4 hrs under dark condition by annexin V-FITC and propidium iodide staining based flow cytometric analysis (reference value: 99.88%)", "format": "cell-based", "settings": "read-out: Activity"}, "[6]": {"test_system": "Cavia porcellus", "test": "Phototoxicity in guinea pig assessed as change in back skin at 4.5 mg/kg, iv in presence of 10 mW/cm2 light irradiation for 10 mins measured after 1day of light irradiation by H and E staining based microscopic analysis", "format": "organism-based", "settings": "in vivo"}, "[7]": {"test": "Induction of singlet oxygen generation in DMF solution assessed as singlet oxygen quantum yield by measuring reduction in TEMP irradiated with 650 nanometer laser light in every 20 secs by ESR assay", "format": "functional", "how_it_was_run": "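ESR at room temperature: 9.65 GHz microwave frequency, 15 mW power, 3400–3500 G scan field, 0.8 G modulation amplitude, 15.5 s scan time, 32 scans.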"}, "[8]": {"test_system": "Cavia porcellus", "test": "Phototoxicity in guinea pig assessed as change in auricles of left ear at 4.5 mg/kg, iv in presence of 10 mW/cm2 light irradiation for 10 mins measured after 1day of light irradiation by H and E staining based microscopic analysis", "format": "organism-based", "settings": "in vivo"}, "[9]": {"test": "Emission property of a compound in DMSO assessed as red shift at 5 uM on excitation with light at 410 to 415 nm by 3D fluorescence spectra analysis", "format": "physicochemical", "how_it_was_run": "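Stock 1 mM in DMSO, measured at […] (so in the source); excitation scanned 350–640 nm, emission 600–750 nm, 1 nm steps, room temperature, quartz cuvettes; 3D fluorescence matrix spectra recorded.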"}, "[10]": {"test_system": "A549", "test": "Induction of ROS generation in human A549 cells assessed as increase in green fluorescence irradiated with 650 nanometer laser light preincubated for 4 hrs followed by DCFH-DA addition for 20 mins by fluorescent microscopic method relative to untreated control", "format": "functional, cell-based", "how_it_was_run": "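A549 cells given photosensitizer for 4 h, irradiated with 650 nm laser at 2 J/cm2, then DCFH-DA for 20 min; green emission at 525 nm (488 nm excitation) viewed by fluorescence microscopy; controls without light and laser without drug.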"}, "[11]": {"test": "Drug localization in lysosome of human A549 cells at 1 uM after 4 hrs by lyso-tracker blue based fluorescence microscopic method", "format": "ADME, subcellular", "settings": "a549, 4 h", "how_it_was_run": "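A549 cells on coverslips at 1×10^4 cells/mL exposed to […] (so in the source) photosensitizer in complete medium for 4 h, washed, fixed in 4% paraformaldehyde 20 min, then probed 30 min at 37 °C with Mito-Tracker Green, Lyso-Tracker Blue or ER-Tracker Green; fluorescence microscopy, three repeats, minimal ambient light.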"}, "[12]": {"test_system": "A549", "test": "Induction of apoptosis in human A549 cells assessed as viable cells in presence of 1J/cm2 light irradiation measured after 4 hrs by annexin V-FITC and propidium iodide staining based flow cytometric analysis (reference value: 99.88%)", "format": "functional", "how_it_was_run": "(§2)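 After PDT at 1 J/cm2, A549 cells collected 4 h later, stained with annexin V-FITC and propidium iodide per kit instructions; flow cytometry with at least 10,000 events per sample.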"}, "[13]": {"test": "Drug uptake in BALB/c nude mouse xenografted with A549 cells assessed as drug level in heart at 0.3 mg/kg, iv measured at 12 hrs by fluorescence assay", "format": "ADME, organism-based", "settings": "in vivo", "how_it_was_run": "as §1"}, "[14]": {"test_system": "A549", "test": "Induction of apoptosis in human A549 cells assessed as caspase-3 activity using Ac-DEVD-pNA as substrate in presence of laser light irradiation measured upto 12 hrs", "format": "functional, cell-based"}, "[15]": {"test_system": "A549", "test": "Cytotoxicity against human A549 cells assessed as apoptotic lesions in absence of light by fluorescence microscopic method", "format": "cell-based"}, "[16]": {"test_system": "A549", "test": "Photodynamic antitumor activity against human A549 cells xenografted in BALB/c nude mouse assessed as reduction in tumor volume at 0.3 mg/kg, iv incubated for 24 hrs followed by laser light irradiation at 120 J/cm2 measured up to 14 days", "format": "functional, organism-based", "how_it_was_run": "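Male BALB/c nude mice (5–6 weeks, 14–16 g) given 2×10^6 A549 cells s.c. in 0.2 mL PBS; at 6–7 mm tumors randomized into ten groups; drug via tail vein, 650 nm diode laser 120 J/cm2 at 180 mW/cm2 24 h later; caliper volume a×b²/2, followed 14 days.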"}, "[17]": {"test": "Drug uptake in BALB/c nude mouse xenografted with A549 cells assessed as drug level in brain at 0.3 mg/kg, iv measured at 12 hrs by fluorescence assay", "format": "ADME, organism-based", "settings": "in vivo", "how_it_was_run": "as §1"}, "[18]": {"test_system": "Mus musculus", "test": "Phototoxicity in ICR mouse assessed as ear weight at 0.45 mg/kg, iv followed by 10 mW/cm2 light irradiation for 10 mins at 7 days after drug challenge measured after 1 day of light irradiation (13.2 +/- 1.6 mg)", "format": "organism-based", "settings": "in vivo"}, "[19]": {"test_system": "A549", "test": "Induction of apoptosis in human A549 cells assessed as necrosis incubated for 4 hrs under dark condition by annexin V-FITC and propidium iodide staining based flow cytometric analysis (reference value: 0.00%)", "format": "cell-based", "settings": "a549, 4 h"}, "[20]": {"test": "Drug uptake in BALB/c nude mouse xenografted with A549 cells assessed as drug level in liver at 0.3 mg/kg, iv measured upto 12 hrs by fluorescence assay", "format": "ADME, organism-based", "settings": "in vivo", "how_it_was_run": "as §1"}, "[21]": {"test": "Drug uptake in BALB/c nude mouse xenografted with A549 cells assessed as drug level in lung at 0.3 mg/kg, iv measured at 12 hrs by fluorescence assay", "format": "ADME, organism-based", "settings": "in vivo", "how_it_was_run": "as §1"}, "[22]": {"test_system": "A549", "test": "Induction of apoptosis in human A549 cells assessed as necrotic cell in presence of 1J/cm2 light irradiation measured after 4 hrs by annexin V-FITC and propidium iodide staining based flow cytometric analysis (reference value: 0.00%)", "format": "functional", "how_it_was_run": "as §2"}},
  "note": "The source made the active and inactive calls. The calls are words filed in the database; no cut-off is given here.",
  "data": [
    {"smiles": "CCCCOC(C)c1c(C)c2cc3nc(c4c5[nH]c(cc6nc(cc1[nH]2)C(C)=C6CC)c(C)c5C(=O)C4)[C@@H](CCC(=O)NCC(=O)CCC(=O)O)[C@@H]3C", "note": "(some centres undefined)", "values": [
      {"measurement": "Activity", "setting": "[1]", "result": 30.69, "unit": "%"},
      {"measurement": "IC50", "setting": "[2]", "result": 230, "unit": "nM"},
      {"measurement": "Activity", "setting": "[3]", "result": "Active"},
      {"measurement": "Drug uptake", "setting": "[4]", "result": "Not Active"},
      {"measurement": "viability at 4 h", "setting": "[5]", "result": 89.8, "unit": "%"},
      {"measurement": "Activity", "setting": "[6]", "result": "Non-Toxic"},
      {"measurement": "Activity", "setting": "[7]", "result": "Active"},
      {"measurement": "Activity", "setting": "[8]", "result": "Non-Toxic"},
      {"measurement": "Activity", "setting": "[9]", "result": "661 to 669", "unit": "nm"},
      {"measurement": "Activity", "setting": "[10]", "result": "Active"},
      {"measurement": "Drug uptake", "setting": "[11]", "result": "Active"},
      {"measurement": "Activity", "setting": "[12]", "result": 3.13, "unit": "%"},
      {"measurement": "Drug uptake", "setting": "[13]", "result": "Not Active"},
      {"measurement": "Activity", "setting": "[14]", "result": "Active"},
      {"measurement": "Activity", "setting": "[15]", "result": "Non-Toxic"},
      {"measurement": "Activity", "setting": "[16]", "result": "Active"},
      {"measurement": "Drug uptake", "setting": "[17]", "result": "Not Active"},
      {"measurement": "Activity", "setting": "[18]", "result": 12.9, "unit": "mg"},
      {"measurement": "Activity", "setting": "[19]", "result": 2.3, "unit": "%"},
      {"measurement": "Drug uptake", "setting": "[20]", "result": "Active"},
      {"measurement": "Drug uptake", "setting": "[21]", "result": "Not Active"},
      {"measurement": "Activity", "setting": "[22]", "result": 10.92, "unit": "%"}
    ]},
    {"smiles": "CCC1=C(C)c2cc3[nH]c(cc4nc(c5c6[nH]c(cc1n2)c(C)c6C(=O)C5)[C@@H](CCC(=O)NCC(=O)CCC(=O)O)[C@@H]4C)c(C)c3C(C)OCCO", "note": "(some centres undefined)", "values": [
      {"measurement": "Activity", "setting": "[1]", "result": 34.15, "unit": "%"},
      {"measurement": "IC50", "setting": "[2]", "result": 990, "unit": "nM"},
      {"measurement": "Activity", "setting": "[3]", "result": "Active"},
      {"measurement": "Drug uptake", "setting": "[4]", "result": "Not Active"},
      {"measurement": "viability at 4 h", "setting": "[5]", "result": 87.8, "unit": "%"},
      {"measurement": "Activity", "setting": "[6]", "result": "Non-Toxic"},
      {"measurement": "Activity", "setting": "[7]", "result": "Active"},
      {"measurement": "Activity", "setting": "[8]", "result": "Non-Toxic"},
      {"measurement": "Activity", "setting": "[9]", "result": "661 to 669", "unit": "nm"},
      {"measurement": "Activity", "setting": "[10]", "result": "Active"},
      {"measurement": "Drug uptake", "setting": "[11]", "result": "Active"},
      {"measurement": "Activity", "setting": "[12]", "result": 2.64, "unit": "%"},
      {"measurement": "Drug uptake", "setting": "[13]", "result": "Not Active"},
      {"measurement": "Activity", "setting": "[14]", "result": "Active"},
      {"measurement": "Activity", "setting": "[15]", "result": "Non-Toxic"},
      {"measurement": "Activity", "setting": "[16]", "result": "Active"},
      {"measurement": "Drug uptake", "setting": "[17]", "result": "Not Active"},
      {"measurement": "Activity", "setting": "[18]", "result": 13.4, "unit": "mg"},
      {"measurement": "Activity", "setting": "[19]", "result": 2.75, "unit": "%"},
      {"measurement": "Drug uptake", "setting": "[20]", "result": "Active"},
      {"measurement": "Drug uptake", "setting": "[21]", "result": "Not Active"},
      {"measurement": "Activity", "setting": "[22]", "result": 0.7, "unit": "%"}
    ]}
  ]
}
